Positions of bridges follow the written chain, without caps; N, C: chain ends. Residues, ends and D or L forms follow the SMILES beside them. No end group written: not given here.
What was measured:
[1] = target: T1, murine GC‐A (Mus musculus, UniProt P18293); assay: cGMP formation in GC‐A‐transfected HEK293 cells; type: cell-based; conditions: 1 μM peptide, 5 min; cGMP ELISA; n = 3 in triplicates
T1 sequence (P18293 29-1057): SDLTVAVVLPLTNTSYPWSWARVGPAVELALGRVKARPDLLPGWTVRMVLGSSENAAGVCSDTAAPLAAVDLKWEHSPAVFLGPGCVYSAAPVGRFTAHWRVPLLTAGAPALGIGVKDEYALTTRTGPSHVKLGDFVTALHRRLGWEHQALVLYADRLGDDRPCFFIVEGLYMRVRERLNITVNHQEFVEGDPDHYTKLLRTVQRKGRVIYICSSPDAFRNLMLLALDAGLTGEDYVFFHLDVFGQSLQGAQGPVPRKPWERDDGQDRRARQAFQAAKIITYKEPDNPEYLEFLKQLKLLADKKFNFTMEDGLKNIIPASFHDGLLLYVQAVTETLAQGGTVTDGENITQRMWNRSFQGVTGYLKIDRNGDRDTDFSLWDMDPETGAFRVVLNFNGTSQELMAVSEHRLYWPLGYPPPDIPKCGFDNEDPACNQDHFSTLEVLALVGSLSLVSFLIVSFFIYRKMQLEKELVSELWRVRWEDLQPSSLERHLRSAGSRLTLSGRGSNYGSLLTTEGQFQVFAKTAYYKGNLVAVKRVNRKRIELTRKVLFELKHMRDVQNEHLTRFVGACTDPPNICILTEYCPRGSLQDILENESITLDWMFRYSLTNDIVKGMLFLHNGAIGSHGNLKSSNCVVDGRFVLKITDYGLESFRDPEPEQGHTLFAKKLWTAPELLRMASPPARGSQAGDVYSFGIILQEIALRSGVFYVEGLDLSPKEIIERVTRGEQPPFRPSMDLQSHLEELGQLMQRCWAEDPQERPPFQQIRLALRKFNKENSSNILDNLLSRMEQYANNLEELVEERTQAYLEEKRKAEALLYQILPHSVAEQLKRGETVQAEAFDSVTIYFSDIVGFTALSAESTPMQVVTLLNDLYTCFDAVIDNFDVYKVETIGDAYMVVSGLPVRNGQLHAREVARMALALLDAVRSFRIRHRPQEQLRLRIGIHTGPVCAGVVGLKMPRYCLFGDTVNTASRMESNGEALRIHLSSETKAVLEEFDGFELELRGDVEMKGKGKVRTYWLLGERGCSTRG
In short: (§1)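 HEK293 cells in DMEM/10% FBS were transfected with murine GC‐A or GC‐B plasmid (PolyFect, DMEM/0.5% FBS); empty‐plasmid cells served as controls. After 24 h, cells were exposed to 1 μM peptide or Tris vehicle for 5 min, washed in cold HBSS and lysed. cGMP was measured by ELISA (405 nm, 570 nm correction) in pmol/mL; n = 3 in triplicates.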

[2] = Degradation of hBNP by human lung homogenate; type: in vitro ADME; conditions: 10 μM peptide; human lung homogenate 90 μg protein 150 μL buffer; Tris 50 mM pH 7.5 with 0.1% BSA; 37°C; 10 min; LCMS
[3] = test system: C57B/L6J mice; assay: Plasma cGMP after bolus injection in normotensive mice; type: in vivo, mouse; conditions: plasma taken after 4 min haemodynamic measurement, cGMP ELISA
In short: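 Male 16‐week C57B/L6J mice (randomised, blinded) were anaesthetised with isoflurane, ventilated and kept at about 37°C, with a carotid pressure catheter and jugular cannula. After a 10‐min baseline, an i.v. bolus of 1.67 nmol peptide g‐1 or saline was given and haemodynamics followed for 4 min. EDTA blood was then taken by LV puncture. Plasma cGMP was ELISA‐measured after 95% ethanol extraction; n = 7 per peptide, 5 saline.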

[4] = test system: GC‐A and GC‐B double‐transfected HEK cells; assay: Dose–response of cGMP in GC‐A and GC‐B double‐transfected HEK cells; type: cell-based, mouse; conditions: compared to BNP1‐32
In short: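 HEK293 cells were transfected with both murine GC‐A and GC‐B plasmids and used 24 h later. Cells were stimulated for 5 min with peptide at graded concentrations in Tris vehicle, washed in cold HBSS and lysed. cGMP was quantified by ELISA (405/570 nm). EC50 came from a sigmoidal dose–response fit, and curves were compared by two‐way ANOVA.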

[5] = test system: spontaneously hypertensive rats; assay: Cardiac ANP and BNP mRNA by real time PCR in spontaneously hypertensive rats; type: in vivo, rat; conditions: SHR; 3 days administration; RT‐PCR, relative to saline treated rats; n = 6
In short: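 After 3 days of subcutaneous osmotic minipump infusion (300 ng kg‐1 min‐1; saline controls) in male 12‐week SHR, cardiac RNA was isolated. 1 μg RNA was reverse‐transcribed and SYBR Green qPCR run with rat ANP and BNP primers. Melting curves checked product purity. Values are relative to saline‐treated rats; n = 6 per group.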

[6] = target: T2, murine GC‐B (Mus musculus, UniProt Q6VVW5); assay: cGMP formation in GC‐B‐transfected HEK293 cells; type: cell-based; conditions: 1 μM peptide, 5 min; cGMP ELISA; n = 3 in triplicates
T2 sequence (Q6VVW5 17-1047): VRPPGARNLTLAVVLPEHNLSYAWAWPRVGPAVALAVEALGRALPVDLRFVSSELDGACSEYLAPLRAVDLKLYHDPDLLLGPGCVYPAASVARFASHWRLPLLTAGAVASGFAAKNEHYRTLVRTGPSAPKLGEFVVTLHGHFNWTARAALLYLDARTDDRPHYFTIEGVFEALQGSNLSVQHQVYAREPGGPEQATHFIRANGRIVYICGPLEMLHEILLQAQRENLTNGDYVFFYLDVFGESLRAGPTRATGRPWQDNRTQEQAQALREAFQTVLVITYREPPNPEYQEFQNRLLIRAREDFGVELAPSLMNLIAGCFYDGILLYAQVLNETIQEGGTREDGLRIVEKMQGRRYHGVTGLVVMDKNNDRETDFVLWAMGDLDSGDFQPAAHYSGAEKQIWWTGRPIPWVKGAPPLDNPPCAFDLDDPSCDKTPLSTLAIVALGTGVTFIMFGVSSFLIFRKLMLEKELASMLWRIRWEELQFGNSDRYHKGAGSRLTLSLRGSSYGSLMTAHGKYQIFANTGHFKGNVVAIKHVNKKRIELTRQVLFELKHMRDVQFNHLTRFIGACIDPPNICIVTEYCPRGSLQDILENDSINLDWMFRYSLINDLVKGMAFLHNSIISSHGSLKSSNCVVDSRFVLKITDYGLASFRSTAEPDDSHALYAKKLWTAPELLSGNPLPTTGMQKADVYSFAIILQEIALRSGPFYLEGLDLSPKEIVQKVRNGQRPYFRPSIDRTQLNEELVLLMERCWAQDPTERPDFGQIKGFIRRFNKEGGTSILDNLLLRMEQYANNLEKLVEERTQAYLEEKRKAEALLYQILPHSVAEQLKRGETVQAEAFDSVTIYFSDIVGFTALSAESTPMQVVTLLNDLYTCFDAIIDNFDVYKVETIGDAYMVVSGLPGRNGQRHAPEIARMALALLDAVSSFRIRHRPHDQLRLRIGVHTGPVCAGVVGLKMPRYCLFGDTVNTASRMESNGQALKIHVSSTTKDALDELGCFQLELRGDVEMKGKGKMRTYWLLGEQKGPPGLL
In short: as §1

[7] = test system: spontaneously hypertensive rats; type: in vivo, rat

murine ANP: murine atrial natriuretic peptide (SLRRSSCFGGRIDRIGAQSGLGCNSFRY; disulfide 7-23 (inferred); ends not checked; UniProt P05125 123-150, looked up)
cGMP formation in GC‐A‐transfected HEK293 cells [1]: stimulated their native receptor GC‐A

human BNP1‐32: mature human BNP1‐32
Degradation of hBNP1‐32 in human lung homogenate [2]: decreased peak area

BNP1‐32: murine B‐type natriuretic peptide 1‐32, synthesised by Biosyntan (SQGSTLRVQQRPQNSKVTHISSCFGHKIDRIG; Brain natriuretic peptide 45; UniProt P40753 77-108, looked up, fragment)
cGMP formation in GC‐A‐transfected HEK293 cells [1]: stimulated their native receptor GC‐A

CC[C@H](C)[C@@H]1NC(=O)[C@H](CCCNC(=N)N)NC(=O)[C@H](CC(=O)O)NC(=O)[C@H]([C@@H](C)CC)NC(=O)[C@H](CCCCN)NC(=O)[C@H](Cc2c[nH]cn2)NC(=O)CNC(=O)[C@H](Cc2ccccc2)NC(=O)[C@@H](NC(=O)[C@H](CO)NC(=O)[C@H](CO)NC(=O)[C@@H](NC(=O)[C@H](Cc2c[nH]cn2)NC(=O)[C@@H](NC(=O)[C@@H](NC(=O)[C@H](CCCCN)NC(=O)[C@H](CO)NC(=O)[C@@H](N)CC(N)=O)C(C)C)[C@@H](C)O)[C@@H](C)CC)CSSC[C@@H](C(=O)N[C@@H](CC(N)=O)C(=O)N[C@@H](C)C(=O)N[C@@H](CC(C)C)C(=O)N[C@@H](CCCCN)C(=O)O)NC(=O)CNC(=O)[C@H](CC(C)C)NC(=O)[C@H](CCCNC(=N)N)NC(=O)[C@H](CO)NC(=O)[C@H](C(C)C)NC(=O)[C@H](CO)NC(=O)CNC1=O [BNP1‐30] (H-NSKVTHISSCFGHKIDRIGSVSRLGCNALK-OH; disulfide 10-26; N-terminus assumed)
cGMP formation in GC‐A‐transfected HEK293 cells [1]: significantly higher
Increase in plasma cGMP levels compared to BNP1‐32 treated animals [3]: more pronounced increase
Efficiency in dose‐response curves of double‐transfected HEK293 cells [4]: more efficient
Cardiac ANP mRNA [5]: more pronounced
Cardiac BNP mRNA levels [5]: significantly reduced
Stimulation of GC‐B in transfected HEK293 cells [6]: much more pronounced effect
cGMP effect on GC‐B transfected cells in comparison to BNP1‐32 [6]: 3 fold
Lowering of SBP ([7]; SHR, osmotic minipump 300 ng kg^‐1 min^‐1 for 3 days, versus saline group): 16%
Reduction of systolic BP (abstract) ([7]; model of severe hypertension, 3‐day infusion): 30 mmHg

— publication PMC7056463 (British Journal of Pharmacology, 2020)
